The list is not random: actives were taken first. Their share in the collection is about 5%.
Mdm2 MdmX PPI – human Mdm2/MdmX binding inhibition; 330,000 tested, 3% active; SaOS-2 split-luciferase Mdm2/MdmX complementation, luminescence; inhibition, % at 8 µM; AID 485346;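 active means inhibition of at least 50% at 8 µM in the primary screen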
Target sequence (O15151 whole entry, looked up): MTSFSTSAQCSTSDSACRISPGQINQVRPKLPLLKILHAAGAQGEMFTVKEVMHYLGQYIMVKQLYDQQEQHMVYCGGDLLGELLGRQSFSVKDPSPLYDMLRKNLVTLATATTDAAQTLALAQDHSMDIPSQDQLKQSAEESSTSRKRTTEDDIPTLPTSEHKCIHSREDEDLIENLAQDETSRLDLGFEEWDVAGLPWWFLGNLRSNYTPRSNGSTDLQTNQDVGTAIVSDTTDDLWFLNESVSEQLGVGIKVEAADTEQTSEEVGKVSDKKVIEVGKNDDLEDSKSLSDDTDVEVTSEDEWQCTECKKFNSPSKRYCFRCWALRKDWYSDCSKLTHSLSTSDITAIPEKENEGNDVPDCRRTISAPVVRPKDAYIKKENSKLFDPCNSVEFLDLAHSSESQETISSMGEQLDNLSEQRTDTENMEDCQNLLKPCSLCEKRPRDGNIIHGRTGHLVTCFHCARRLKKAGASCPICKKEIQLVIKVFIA
Target sequence (Q00987 whole entry, looked up): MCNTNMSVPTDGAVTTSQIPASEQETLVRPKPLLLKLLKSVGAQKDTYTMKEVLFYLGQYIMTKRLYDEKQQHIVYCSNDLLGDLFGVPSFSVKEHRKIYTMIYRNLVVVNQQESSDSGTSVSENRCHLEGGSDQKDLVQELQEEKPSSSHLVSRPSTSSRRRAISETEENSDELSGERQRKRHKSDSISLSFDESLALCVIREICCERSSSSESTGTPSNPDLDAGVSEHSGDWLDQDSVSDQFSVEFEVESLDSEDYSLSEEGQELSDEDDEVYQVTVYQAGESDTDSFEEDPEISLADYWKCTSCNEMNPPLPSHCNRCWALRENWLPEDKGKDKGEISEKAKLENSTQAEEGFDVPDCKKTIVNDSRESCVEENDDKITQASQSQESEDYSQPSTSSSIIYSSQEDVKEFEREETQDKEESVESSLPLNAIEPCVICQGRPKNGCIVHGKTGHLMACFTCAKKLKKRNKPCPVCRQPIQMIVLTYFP
T cruzi repl – blocks replication of Trypanosoma cruzi. T. cruzi beta-gal in NIH3T3, luminescence, 90 h. inhibition, % (test concentration not listed). 300,000 tested, 1.4% active;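 active means mean inhibition across valid replicates above about 55%, limit read from the data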;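 further: signal also drops with host cell toxicity which is not excluded here; 0% = plate median of DMSO wells and 100% = zero luminescence signal; higher percent means less beta-gal luminescence so fewer parasites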
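Assay system: NIH/3T3 host cells with β-galactosidase reporter T. cruzi; input: 5,000 host fibroblasts per well; compound: single 50 nL compound addition per well in DMSO; timing: ≥90 h infection period, 3 h prior cell attachment; measured by: GalScreen β-gal luminescence, detergent lysis, 60 min; evaluation: percent inhibition of parasite-derived β-gal signal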
CSC inhib – blocks cancer stem cells | cancer stem cell-like cells viability, luminescence | inhibition, % at 7.5 µM | 300,000 tested, 1.1% active; in the data active means inhibition above about 75%; tested in HMLE shEcad cells
Beta cell apopt – blocks beta cell apoptosis. INS-1E cytokine-induced death, ATP luminescence, 48 h; percent of positive-control rescue, neutral wells zero. protection from apoptosis, % (no concentration beside the values). AID 435005. 300,000 tested, 0.8% active;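 active means Every replicate reaches about 75%, or at least half do and their mean reaches it too, limit read from the data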;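 further: 0% = cytokine-treated negative control wells and 100% = positive control rescue; higher means more ATP so stronger rescue from cytokine killing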
CHOP UPR activ – apoptotic UPR (CHOP) activation. CHO-CHOP luciferase reporter, luminescence; percent of tunicamycin response over DMSO baseline. activation, % at 10 µM. 330,000 tested, 0.34% active. AID 449763;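 active means at 10 µM dose, activation of 40% or more, normalized to positive control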;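 further: 100% = tunicamycin at 10 µg/mL and 0% = DMSO alone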
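System: CHO-CHOP luciferase reporter cell line; amount: 500 cells/well; buffer or medium: F12 medium containing 10% fetal bovine serum; incubation: 6 h compound exposure at 37 °C after overnight seeding; measured by: luciferase luminescence after 10 min with Steady-Glo reagent; evaluation: % reporter activation, DMSO baseline versus tunicamycin full activation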
XBP1 UPR activ – adaptive UPR (XBP1) activation; 330,000 tested, 0.33% active; activation, % at 20 µM; CHO-XBP1 luciferase reporter, IRE1-XBP1 UPR activation, luminescence; percent of tunicamycin response, DMSO as zero;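 active means versus positive control, 20 µM dose yields 30% or more activation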;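 further: 100% = tunicamycin at 10 µg/mL and 0% = DMSO only wells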
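Material: CHO-XBP1 cells stably carrying IRE1-XBP1-driven luciferase reporter / Amount: 1000 cells per well / Compound: 20 µM, 1% DMSO / Times: 6 h treatment, 37 °C / Detection: luciferase luminescence / Measure: % activation of reporter signal versus tunicamycin and DMSO controls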
Mdm2 MdmX conf – human Mdm2/MdmX binding inhibition, confirmed. shares compounds with Mdm2 MdmX PPI. luminescent assay. inhibition, % at 8 µM. 10,000 tested, 55% active; in the data active means inhibition above about 40%
FLuc counter – counter-screen for Mdm2/MdmX inhibitors: full-length luciferase | inhibition, % at 8 µM | shares compounds with Mdm2 MdmX PPI | 6,200 tested, 77% active | SaOS-2 full-length luciferase counterscreen, luminescence;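 active means mean inhibition at 8 µM reaching about 37%, which flags the compound as non-specific, limit read from the data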;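 further: p53-null SaOS-2 cells with luciferase driven by a doxycycline-inducible promoter; compound on cells about two nights before reading with doxycycline added after day one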
An asterisk follows results filed as active.

`Brc1ccc(-c2c[n+]3c(n2-c2ccccc2)SCC3)cc1` gave Mdm2 MdmX PPI 3.9, T cruzi repl 46.5, CSC inhib 1.9, Beta cell apopt 48.5, CHOP UPR activ 1.2 and XBP1 UPR activ -0.1.
Screening CCOC(=O)[C@H]1[C@H]2COc3ccc(Cl)cc3[C@@H]2N2C(=O)c3ccc(Cl)cc3NC(=O)[C@@]12C returned Mdm2 MdmX PPI 53.1*, CSC inhib 36.3, Beta cell apopt 3.1, CHOP UPR activ -0.2, XBP1 UPR activ 6.1 and Mdm2 MdmX conf 24.9.
Cc1ccc(COc2cccc(/C=N/NC(=O)c3nnn(-c4nonc4N)c3C)c2)cc1 was read as Mdm2 MdmX PPI 56.3*, T cruzi repl -5.4, CSC inhib 38.4, Beta cell apopt 12.7, CHOP UPR activ 6.5, XBP1 UPR activ -4.3 and Mdm2 MdmX conf -12.7.
COc1cccc(/C=N/NC(=O)c2[nH]c(C)c(C(=O)N/N=C/c3cccc(OC)c3O)c2C)c1O was read as Mdm2 MdmX PPI 62.0*, T cruzi repl -12.6, CSC inhib 92.6*, Beta cell apopt 37.5, CHOP UPR activ 3.5, XBP1 UPR activ -2.2, Mdm2 MdmX conf 42.5* and FLuc counter 70.0*.
Screening O=C(CCCN1C(=O)/C(=C/c2cccs2)SC1=S)Nc1ccccc1O returned Mdm2 MdmX PPI 54.1*, T cruzi repl -3.1, Beta cell apopt -3.8, CHOP UPR activ -0.2, XBP1 UPR activ -1.4, Mdm2 MdmX conf 37.9 and FLuc counter 86.9*.
For O=C(NCc1cccnc1)c1cccc(NS(=O)(=O)c2ccc(Br)cc2)c1 the results were Mdm2 MdmX PPI 38.5, T cruzi repl -1.4, CSC inhib -1.0, Beta cell apopt 20.2, CHOP UPR activ -0.8 and XBP1 UPR activ -1.5.
`COCCNC(=O)CN1C(=O)NC2(CCCc3cc(OC)ccc32)C1=O` (stereo not drawn) gave Mdm2 MdmX PPI -10.2, T cruzi repl -8.5, CSC inhib -8.4, Beta cell apopt 5.7, CHOP UPR activ 0.1 and XBP1 UPR activ -3.3.
For CC(C)c1cc(C(=O)NC2CCCc3c2cnn3-c2ccccc2F)no1 (stereo not drawn) the results were Mdm2 MdmX PPI 89.7*, T cruzi repl -9.5, CSC inhib 3.4, Beta cell apopt 16.2, CHOP UPR activ 1.1, XBP1 UPR activ -4.3, Mdm2 MdmX conf 76.7* and FLuc counter 29.3.
For CCOc1ccc(S(=O)(=O)NCCC(=O)Nc2cccc(C(=O)OC)c2)cc1 the results were Mdm2 MdmX PPI -25.4, T cruzi repl -4.3, Beta cell apopt -5.0, CHOP UPR activ 0.0 and XBP1 UPR activ -3.0.
Screening CCc1ccc(NC(=O)CSc2nc3ccccc3nc2N2CCCCC2)cc1 returned Mdm2 MdmX PPI 37.2, T cruzi repl 26.8, CSC inhib 8.5, Beta cell apopt 16.6, CHOP UPR activ 7.6 and XBP1 UPR activ 1.1.
Cc1ccc(Nc2cc(C)nc(NCc3ccccc3)n2)cc1 was read as Mdm2 MdmX PPI 56.8*, T cruzi repl 61.2*, CSC inhib inconclusive, Beta cell apopt 105.1*, CHOP UPR activ 2.7, XBP1 UPR activ 13.4 and Mdm2 MdmX conf 35.1.
`COc1ccccc1CNC(=O)C1CCN(S(=O)(=O)c2ccc3nc4c(c(C(=O)O)c3c2)CCCC4)CC1` gave Mdm2 MdmX PPI -30.1, T cruzi repl -9.3, CSC inhib -5.7, Beta cell apopt -7.7, CHOP UPR activ -0.3 and XBP1 UPR activ -4.8.
C=CCn1c(COc2ccccc2F)nnc1SCCN1C(=O)c2ccccc2C1=O was read as Mdm2 MdmX PPI -8.6, T cruzi repl -4.1, CSC inhib -14.8, Beta cell apopt -3.7, CHOP UPR activ 1.2 and XBP1 UPR activ -0.5.
For CCCCCCCC(=O)N/N=C(\C)c1ccc(O)cc1O the results were Mdm2 MdmX PPI 34.3, T cruzi repl -17.2, CSC inhib -5.3, Beta cell apopt 17.8, CHOP UPR activ -1.9 and XBP1 UPR activ -1.0.

Screening data as filed in PubChem BioAssay.
